Screening data deposited in PubChem BioAssay by several laboratories.
PLCg1 inh – PLC-gamma1 enzyme inhibitors, primary screen, biochemical, fluorescence, purified enzyme; 1-phosphatidylinositol 4,5-bisphosphate phosphodiesterase gamma-1 (Homo sapiens), P19174; 370,000 tested, 0.84% active; inhibition, % at 12.2 µM; fluorogenic substrate; in the data active = inhibition above about 9.5%
procasp7 counter – procaspase-7 activators, primary screen, counter-screen for procaspase-3 activator project, biochemical, absorbance, HTS, human; AID 463210, 2010; 330,000 tested, 0.093% active; Caspase-7 (Homo sapiens), P55210; recombinant procaspase-7, Ac-DEVD-pNA absorbance 405 nm; D23A/D198A/D206A triple mutant, cannot self-cleave; scale: DMSO 0, 5 µM enzyme 100; activation, % at 8.5 µM;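 active = percent activation above the screen-wide mean plus 3 SD, cut at about 25% in these data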
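Test system: Procaspase-7 triple mutant (PC-7 D3A). Also added: Ac-DEVD-pNA substrate, 400 µM as added. Schedule: 1 h enzyme–compound preincubation and 2 h substrate reaction, both 25 °C. Signal: p-Nitroaniline absorbance at 405 nm, read at 0 and 120 min. Control set: low DMSO alone, high DMSO plus 5 µM PC-7.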
PLC-beta3 inh – human PLC-beta3 inhibitors, primary screen, biochemical, fluorescence | 1-phosphatidylinositol 4,5-bisphosphate phosphodiesterase beta-3 (Homo sapiens), Q01970 | Purified PLC-beta3, fluorogenic substrate | inhibition, % at 12.2 µM | 370,000 tested, 0.18% active; in the data active = inhibition above about 11%;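 also: 0% = median of compound wells on plate and 100% = full blocker control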
Arrestin-AP2 inh – inhibitors of beta-arrestin/AP2 binding, primary screen, biochemical, GPCR trafficking, flow cytometry. beta-arrestin 1 C-terminal peptide binding to AP2 beta2-adaptin appendage (human). FITC-arrestin peptide / GST-AP2 beads; AP2 beta2 appendage carries R879A mutation. inhibition, % at 10 µM. 340,000 tested, 0.31% active. AID 504490, 2011;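 active = inhibition above a set limit, near 3 SD of compounds lacking own fluorescence, cut at about 54% in these data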;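 also: plate controls were DMSO wells for no effect and 5 µM unlabelled arrestin peptide for full effect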
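System: GST-tagged AP2 beta2-adaptin appendage (R879A) on 4 µm glutathione beads / Reagent: FITC-arrestin peptide, 50 nM / Detection: HyperCyt-sampled flow cytometry, FL1 channel, ex 488/em 535 nm / Timing: 12 min plus 1 h, RT / Buffer or medium: PBS plus Tween 20 (0.05%) and BSA (0.1%)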
HGIII-sPLA2 inh – human group III sPLA2 inhibitors, primary screen, biochemical, QFRET, BODIPY PC-A2 liposome substrate. inhibition, % at 12.2 µM. AID 743126, 2013. Group 3 secretory phospholipase A2 (Homo sapiens), Q9NZ20. 370,000 tested, 0.56% active. QFRET BODIPY PC-A2 liposome hydrolysis, fluorescence;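 active = inhibition above mean plus 3 SD of compounds lying within the high and low control bounds, cut at about 19% in these data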;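 also: 0% = median of test compound wells and 100% = no enzyme DMSO wells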
procasp3 activ – activators of human procaspase-3 D3A mutant, primary screen, biochemical, absorbance, PC-3 D3A mutant, single concentration | AID 463141, 2010 | 330,000 tested, 0.11% active | recombinant procaspase-3 D3A, Ac-DEVD-pNA absorbance 405 nm | activation, % at 8.5 µM;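 active = activation above the mean of all tested compounds plus 3 SD, cut at about 21% in these data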;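 also: 0% = DMSO alone and 100% = DMSO wells spiked with extra 5 µM PC-3 D3A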
Target sequence (P42574 whole entry D9A/D28A/D175A): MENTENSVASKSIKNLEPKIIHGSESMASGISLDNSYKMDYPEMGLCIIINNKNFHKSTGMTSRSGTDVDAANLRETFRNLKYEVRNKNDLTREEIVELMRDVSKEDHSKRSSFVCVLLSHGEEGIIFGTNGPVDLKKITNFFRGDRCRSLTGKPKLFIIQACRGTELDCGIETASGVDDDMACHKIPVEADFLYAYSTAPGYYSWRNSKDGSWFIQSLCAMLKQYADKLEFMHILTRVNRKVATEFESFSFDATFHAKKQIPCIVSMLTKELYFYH
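Compound: 8.5 µM single point, 0.8% DMSO / Material: Autoprocessing-dead procaspase-3 D3A mutant enzyme / Timing: 1 h preincubation plus 2 h reaction at 25 °C / Medium: Zinc-free HEPES/NaCl buffer with 0.01% Triton X-100 at pH 7.4 / Technique: 405 nm absorbance of p-nitroaniline, reads at 0 and 120 min / Repeats: one well per compound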
Arr-AP2 CP1 – inhibitors of arrestin peptide binding to AP2, confirmation, biochemical, cherry pick 1, flow cytometry beads. shares compounds with Arrestin-AP2 inh. GST-AP2 beads, FITC arrestin peptide binding; GST-fused beta2-adaptin appendage, R879A mutant. inhibition, % at 10 µM. 1,300 tested, 2% active. AID 504908, 2011;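 active = inhibition above a set limit, roughly 3 SD of non-fluorescent compound noise, cut at about 38% in these data; inactive = inhibition at or below that limit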;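 also: loss of bead fluorescence from 50 nM FITC arrestin peptide bound to appendage; 0% = negative control wells and 100% = excess unlabelled arrestin peptide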
GST GSH counter – GST-fluorescein capture on glutathione beads, confirmation, artefact control for arrestin-AP2 inhibitor project, biochemical, cherry pick 1, flow cytometry; shares compounds with Arrestin-AP2 inh; GST-fluorescein binding to GSH beads, fluorescence, counter-screen; inhibition, % at 10 µM; 1,300 tested, 2% active; AID 588338, 2011;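 active = inhibition above 50%, about 3 SD of the inhibition seen with non-fluorescent compounds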;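 also: fluorescein maleimide labelled GST captured on 4 micron glutathione beads; higher means more loss of bead fluorescence from quenching or blocked binding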
* hit, by the source's call; . = no result given. The list is not random: actives were taken first. Their share in the collection is about 1.9%.

SMILES	PLCg1 inh	procasp7 counter	PLC-beta3 inh	Arrestin-AP2 inh	HGIII-sPLA2 inh	procasp3 activ	Arr-AP2 CP1	GST GSH counter
CCCS(=O)(=O)c1nc(S(=O)(=O)c2ccc(C)cc2)c(N2CCC(C(N)=O)CC2)s1	-3	12	-7	61*	0	0	-4	-6
O=C(Cc1ccc(Br)cc1)NCCc1ccc(Cl)cc1Cl	-2	-4	-9	20	2	6	.	.
COc1ccccc1CCn1cnc(-c2ccc(F)cc2)c1CC(C)C	1	.	2	.	0	.	.	.
CCCCNC(=O)C[C@@H]1C[C@]2(C(=O)OCC)CCC3=C2N(CCC3)C1=O	0	.	3	.	0	.	.	.
COc1ccccc1OCCC(=O)Nc1ccc2c(c1)OCO2	2	5	-5	57*	3	8	1	-1
Cc1sc2ncnc(NCc3ccco3)c2c1C	-4	-2	-6	85*	2	-5	-6	-1
CCCCn1c(N)c(N(CCOC)C(=O)COC(=O)COc2ccccc2C#N)c(=O)[nH]c1=O	-5	-2	-11	56*	15	7	19	3
Cc1ccc(SCC(=O)OCC(=O)NCCNC(=O)COC(=O)CSc2ccc(C)c(C)c2)cc1C	0	4	-10	68*	4	-9	-4	-2
CCCC(CCC)=NNc1ccc(S(=O)(=O)Nc2ccccc2OC)cc1[N+](=O)[O-]	2	6	5	-30	1	-1	.	.
Clc1ccc(-c2csc(N/N=C/c3ccc4c(c3)OCO4)n2)cc1	-6	-8	-6	79*	6	13	-2	1
O=C(CCc1ccccc1Cl)Nc1ccc(S(=O)(=O)N2CCOCC2)cc1	1	-5	-10	59*	0	13	-4	-2
Cc1cc(S(=O)(=O)N2CCCC2)ccc1OCC(=O)Nc1ccccc1	3	3	-2	64*	5	5	-8	-13
O=C(NC1CCCC1)C(c1ccc(F)cc1)N(Cc1ccccc1Cl)C(=O)CCl (stereo not drawn)	-4	-9	6	13	-7	-5	.	.
CCC(C)NC(=O)c1ccc2c(c1)N(Cc1ccccc1)C(=O)CS2 (stereo not drawn)	-2	-5	-8	56*	2	-4	-2	-5
CCOC(=O)C(=Cc1ccc(OCc2ccc([N+](=O)[O-])cc2)c(OC)c1)C(=O)OCC	0	8	0	81*	0	-1	-21	-6
CC(=O)NNc1nc(-c2ccc(NC(C)=O)cc2)cs1	-138	-11	-144	27	0	-4	.	.
COc1cc(/C=C2\N=C(c3ccccc3)OC2=O)ccc1OCc1c(C)no[n+]1[O-]	3	1	8	21	-4	-7	.	.
COC(=O)[C@]12C[C@H](CC(=O)NCc3ccc(OC)c(OC)c3)C(=O)N(Cc3ccco3)C1=C[C@H](COCc1ccccc1)O[C@@H]2C	2	.	0	.	-7	.	.	.
CCOC(=O)[C@@]12CCCC3=C1N(CCC3)C(=O)[C@H]2CC(=O)NCCCN1CCCC1=O	-1	.	-1	.	0	.	.	.
CCN1C(c2ccccc2)=C(c2ccccc2)S/C1=C/C=C1\SC(=S)N(C)C1=O	-1	.	-7	57*	-2	.	-4	14
O=C(O)C1Nc2c(Cl)cc(Cl)cc2C2C=CCC12 (stereo not drawn)	.	-5	.	-11	.	1	.	.
